Measured values reported in ChEMBL document CHEMBL3286332, “Synthesis and radical scavenging activity of phenol-imidazole conjugates” (Bioorg Med Chem Lett, 2014).

How the values were obtained:
Type in all cases: functional
[1] = Antioxidant activity assessed as hydroxyl radical scavenging activity at 5 uM after 1 hr by 2-Deoxy-D-ribose degradation assay in presence of FeCl3 and EDTA
How it was run: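 The 1 mL mixture held 10 mM KH2PO4-KOH pH 7.4, 2-deoxy-D-ribose, FeCl3 made up in 2 mM Na2EDTA, H2O2, ascorbic acid and 5 μM compound added from DMSO. It was incubated 1 h at 37 °C, then thiobarbituric acid in NaOH and trichloroacetic acid were added and it was heated 15 min at 100 °C. Absorbance was read at 535 nm. Controls: no compound (100% MDA) and no deoxyribose (blank). Triplicate.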

[2] = Antioxidant activity assessed as hydroxyl radical scavenging activity at 5 uM after 1 hr by 2-Deoxy-D-ribose degradation assay in presence of FeCl3
How it was run: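 Hydroxyl radical attack on 2-deoxy-D-ribose in 10 mM KH2PO4-KOH pH 7.4 with FeCl3 made up in buffer (no EDTA), H2O2, ascorbic acid and 5 μM compound from DMSO. Incubated 1 h at 37 °C. TBA/TCA was added, the mixture heated at 100 °C for 15 min, and MDA read at 535 nm. Result is percent protection against the compound-free control. Triplicate.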

[3] = tested on: Radical scavenging activity; assay: Antioxidant activity assessed as DPPH free radical scavenging activity measured as remaining DPPH at 100 uM after 60 mins by spectrophotometric analysis relative to control
How it was run: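 100 μM compound in ethanol mixed 1:9 with 0.002% (w/v) ethanolic DPPH. Absorbance at 517 nm after 60 min, compared with an ethanol control. Value is percent of DPPH remaining, run in triplicate.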

[4] = tested on: Radical scavenging activity; assay: Antioxidant activity assessed as DPPH free radical scavenging activity after 60 mins by spectrophotometric analysis
How it was run: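 Compound in ethanol, 1 to 100 μM, combined 1:9 with 0.002% (w/v) ethanolic DPPH; absorbance read at 517 nm after 60 min against an ethanol-only control. Triplicate measurements. Inhibition of discoloration expressed as percent of control; IC50 (concentration scavenging 50% of DPPH) obtained from the inhibition curve.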

[5] = tested on: Radical scavenging activity; assay: Antioxidant activity assessed as DPPH free radical scavenging activity measured as remaining DPPH at 100 uM after 5 mins by spectrophotometric analysis relative to control
[6] = tested on: Radical scavenging activity; assay: Antioxidant activity assessed as DPPH free radical scavenging activity measured as remaining DPPH at 10 uM after 5 mins by spectrophotometric analysis relative to control
[7] = tested on: Radical scavenging activity; assay: Antioxidant activity assessed as DPPH free radical scavenging activity measured as remaining DPPH at 10 uM after 2 mins by spectrophotometric analysis relative to control

Compound	Activity [1] [%]	Activity [2] [%]	DPPH remaining [3] [%]	IC50 [4] [µM]	Activity [5] [%]	Activity [6] [%]	Activity [7] [%]
COc1ccc(-n2cnc(C#N)c2N)cc1	46	29	94.2	–	–	–	–
COc1cc(C=O)ccc1O	37	30	97.6	–	–	–	–
N#Cc1ncn(-c2ccc(F)cc2)c1/N=C/c1ccc(O)c(O)c1O	53	34	–	8.4	–	–	–
Cn1cnc(C#N)c1/N=C/c1cc(O)c(O)c(O)c1	54	44	–	4.7	–	–	–
N#Cc1ncn(-c2ccc(O)cc2)c1/N=C/c1c(O)cc(O)cc1O	55	17	45.9	–	< 50	–	–
Cn1cnc(C#N)c1/N=C/c1ccc(O)c(O)c1O	54	37	–	7	–	–	–
Cn1cnc(C#N)c1/N=C/c1ccc(O)c(O)c1	52	27	–	3.8	–	–	–
N#Cc1ncn(-c2ccc(O)cc2)c1/N=C/c1ccc(O)c(O)c1	60	38	–	3.2	–	< 50	< 50
O=Cc1ccc(O)c(O)c1O	46	34	–	11.6	–	–	–
COc1ccc(-n2cnc(C#N)c2/N=C/c2cc(O)c(O)c(O)c2)cc1	51	42	–	4	–	–	–
COc1ccc(-n2cnc(C#N)c2/N=C/c2ccc(O)c(O)c2)cc1	61	17	–	4.1	–	–	–
O=Cc1cc(O)c(O)c(O)c1	50	38	–	6	–	–	–
Cn1cnc(C#N)c1/N=C/c1c(O)cc(O)cc1O	54	18	49.9	–	–	–	–
Cn1cnc(C#N)c1N	54	23	94.2	–	–	–	–
N#Cc1ncn(-c2ccc(O)cc2)c1/N=C/c1ccc(O)c(O)c1O	38	28	–	7.2	–	< 50	–
N#Cc1ncn(-c2ccc(F)cc2)c1/N=C/c1ccc(O)c(O)c1	58	11	–	4.4	–	–	–
O=Cc1c(O)cc(O)cc1O	42	36	91.2	–	–	–	–
COc1ccc(-n2cnc(C#N)c2/N=C/c2ccc(O)c(O)c2O)cc1	57	25	–	7.3	–	–	–
N#Cc1ncn(-c2ccc(F)cc2)c1/N=C/c1cc(O)c(O)c(O)c1	54	30	–	5.8	–	–	–
COc1ccc(-n2cnc(C#N)c2/N=C/c2ccc(O)c(OC)c2)cc1	47	12	88.6	–	–	–	–
O=Cc1ccc(O)c(O)c1 [PROTOCATECHUALDEHYDE]	51	35	–	5.4	–	–	–
N#Cc1ncn(-c2ccc(O)cc2)c1/N=C/c1cc(O)c(O)c(O)c1	49	51	–	4.8	–	< 50	< 50
N#Cc1ncn(-c2ccc(F)cc2)c1N	50	19	94.1	–	–	–	–
COc1ccc(-n2cnc(C#N)c2/N=C/c2c(O)cc(O)cc2O)cc1	62	16	48.3	–	–	–	–
N#Cc1ncn(-c2ccc(O)cc2)c1N	47	57	94.8	–	–	–	–
Cc1c(C)c2c(c(C)c1O)CCC(C)(C(=O)O)O2 (centres undefined) [TROLOX]	53	31	–	9.5	–	–	–
